# Data as given in ChEMBL document CHEMBL1275600, “Prophylactic activity of intramuscular peramivir in mice infected with a recombinant influenza A/WSN/33 (H1N1) virus containing the H274Y neuraminidase mutation” (Antimicrob Agents Chemother, 2010).
# Activity calls are given as the source filed them. The rule behind the calls is not given here.
# Tests used:
# [1] = target: Neuraminidase (Influenza A virus (strain A/Wilson-Smith/1933 H1N1) (Influenza A virus(strain A/WS/1933 H1N1))) (UniProt P03470); conditions: Influenza A virus (A/WSN/1933(H1N1)); 10 mg/kg
# Influenza A virus [2] = experiment: Antiviral activity against Influenza A/WSN/33 (H1N1) virus infected in mouse assessed as survival rate at 10 mg/kg, po administered 4 days before viral challenge; assay type: functional; conditions: A/WSN/1933(H1N1)
# [3] = target: Neuraminidase (Influenza A virus (strain A/Wilson-Smith/1933 H1N1) (Influenza A virus(strain A/WS/1933 H1N1))) (UniProt P03470); conditions: Influenza A virus (A/WSN/1933(H1N1)); 2 to 20 mg/kg
# Mus musculus [4] = experiment: Toxicity against recombinant Influenza A/WSN/33 (H1N1) virus infected BALB/c mouse assessed as weight loss at 90 mg/kg, im administered as single dose and measured after 14 days; assay type: organism-based; design: dose 90 mg/kg, route intramuscular; conditions: in vivo, 336 h
# Method in brief: (§1)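 Male BALB/c mice, groups of 12, received IM drug at 50 mg/ml in pH 3.0 buffered saline, starting 1 h before intranasal infection with 8 × 10^3 PFU of recombinant virus. Body weight was monitored daily for 14 days. Mean weight loss was compared across regimens by one-way ANOVA, with uninfected PBS-treated mice as reference.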
# [5] = Cmax in mouse at 30 mg/kg, im administered as single dose and measured after 24 hrs; assay type: ADME, organism-based; design: dose 30 mg/kg, route intramuscular; conditions: in vivo
# Mus musculus [6] = experiment: Toxicity against BALB/c mouse assessed as mortality at 45 mg/kg, im once daily for 5 days measured after 14 days; assay type: organism-based; design: dose 45 mg/kg, route intramuscular; conditions: in vivo, 336 h
# Method in brief: (§2)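 Uninfected male BALB/c mice, 6 per group, received IM drug at 45 mg/kg once daily for 5 days, dissolved at 50 mg/ml in pH 3.0 buffered saline, or PBS. Body weight and mortality were monitored daily for 14 days.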
# Influenza A virus [7] = experiment: Antiviral activity against recombinant Influenza A/WSN/33 (H1N1) virus infected in BALB/c mouse assessed as survival of mouse at 45 mg/kg, im administered as single dose; assay type: functional, organism-based; design: dose 45 mg/kg; conditions: A/WSN/1933(H1N1)
# Method in brief: (§3)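 Male BALB/c mice, 6–8 weeks old and 20–25 g, were randomized by weight, 4 per cage, in groups of 12. Drug at 50 mg/ml in saline buffered to pH 3.0 was given by IM hip injection, first dose 1 h before challenge. Mice were infected intranasally under isoflurane with 8 × 10^3 PFU of cell-grown recombinant virus in 30 μl PBS. Mortality was recorded daily for 14 days.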
# [8] = Cmax in mouse at 30 mg/kg, im administered as single dose and measured after 30 mins; assay type: ADME, organism-based; design: dose 30 mg/kg, route intramuscular; conditions: in vivo
# Influenza A virus [9] = experiment: Antiviral activity against recombinant Influenza A/WSN/33 (H1N1) virus infected in BALB/c mouse assessed as survival of mouse at 45 mg/kg, im once daily for 5 days; assay type: functional, organism-based; design: dose 45 mg/kg; conditions: A/WSN/1933(H1N1)
# Method in brief: as §3
# Mus musculus [10] = experiment: Toxicity against recombinant Influenza A/WSN/33 (H1N1) virus infected BALB/c mouse assessed as weight loss at 45 mg/kg, im once daily for 5 days measured after 14 days; assay type: organism-based; design: dose 45 mg/kg, route intramuscular; conditions: in vivo, 336 h
# Method in brief: as §1
# Influenza A virus [11] = experiment: Antiviral activity against recombinant Influenza A/WSN/33 (H1N1) virus infected in BALB/c mouse assessed as survival of mouse at 90 mg/kg, im administered as single dose; assay type: functional, organism-based; design: dose 90 mg/kg; conditions: A/WSN/1933(H1N1)
# Method in brief: as §3
# Mus musculus [12] = experiment: Toxicity against BALB/c mouse assessed as weight loss in mouse at 45 mg/kg, im once daily for 5 days measured after 14 days; assay type: organism-based; design: dose 45 mg/kg, route intramuscular; conditions: in vivo, 336 h
# Method in brief: as §2
# Mus musculus [13] = experiment: Toxicity against recombinant Influenza A/WSN/33 (H1N1) virus infected BALB/c mouse assessed as weight loss at 45 mg/kg, im administered as single dose and measured after 14 days; assay type: organism-based; design: dose 45 mg/kg, route intramuscular; conditions: in vivo, 336 h
# Method in brief: as §1
# Influenza A virus [14] = experiment: Antiviral activity against Influenza A/WSN/33 (H1N1) virus infected in mouse assessed as survival rate at 10 mg/kg, im administered 4 days before viral challenge; assay type: functional; conditions: A/WSN/1933(H1N1), route intramuscular
# Neuraminidase (Influenza A virus (strain A/Wilson-Smith/1933 H1N1) (Influenza A virus(strain A/WS/1933 H1N1))), sequence (P03470 whole entry): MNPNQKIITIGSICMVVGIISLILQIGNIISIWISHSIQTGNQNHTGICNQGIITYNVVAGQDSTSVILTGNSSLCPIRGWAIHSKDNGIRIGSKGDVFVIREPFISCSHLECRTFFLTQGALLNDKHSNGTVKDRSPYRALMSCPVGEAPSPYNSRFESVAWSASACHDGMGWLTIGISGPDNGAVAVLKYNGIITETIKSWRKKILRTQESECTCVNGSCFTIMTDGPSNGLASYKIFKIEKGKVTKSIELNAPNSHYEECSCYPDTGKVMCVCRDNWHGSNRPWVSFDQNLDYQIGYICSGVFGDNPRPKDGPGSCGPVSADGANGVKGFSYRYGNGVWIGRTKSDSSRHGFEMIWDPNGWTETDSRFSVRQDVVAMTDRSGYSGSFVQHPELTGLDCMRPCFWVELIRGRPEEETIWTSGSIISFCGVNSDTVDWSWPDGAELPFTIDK
structure (smiles),measurement,setting,value
CCC(CC)[C@H](NC(C)=O)[C@@H]1[C@H](O)[C@@H](C(=O)O)C[C@H]1NC(=N)N [PERAMIVIR ANHYDROUS],T1/2,[1],> 24 h
same,survival at 10 mg/kg,Influenza A virus [2],50%
same,T1/2,[3],1.25 h
same,Activity,Mus musculus [4],Non-toxic
same,Cmax,[5],29.3 ng/mL
same,Activity,Mus musculus [6],Non-toxic
same,Activity,Influenza A virus [7],Active
same,Cmax,[8],17700 ng/mL
same,Activity,Influenza A virus [9],Active
same,Activity,Mus musculus [10],Non-toxic
same,Activity,Influenza A virus [11],Active
same,Activity,Mus musculus [12],Non-toxic
same,Activity,Mus musculus [13],Non-toxic
same,survival at 10 mg/kg,Influenza A virus [14],100%
